Experimental data taken from ChEMBL document CHEMBL3124867, “Hepatitis C replication inhibitors that target the viral NS4B protein” (J Med Chem, 2014).
Values after ≈ are worked out from the molar mass of the structure shown.

Columns and labels:
[1] = Plasma protein binding in CD rat at 5 uM after 4 hrs by rapid equilibrium dialysis method; assay type: ADME, cell-free; conditions: read-out: PPB (converted)
Huh-7 = assay: Cytotoxicity against human HuH7 cells at 50 uM after 2 days by Cell Titer Glo assay; assay type: cell-based; conditions: huh-7, 48 h
How it was run: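 Huh7 cells were exposed to compound at 50 μM for 2 days and scored for cellular toxicity.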

Rattus norvegicus [2] = organism: Rattus norvegicus; assay: Cardiovascular toxicity in rat after 7 days; assay type: organism-based; conditions: in vivo, 168 h
Hepatitis C virus [3] = assay: Antiviral activity against Hepatitis C virus genotype 1a; assay type: functional, Hepacivirus hominis; conditions: subtype 1a
[4] = Plasma protein binding in cynomolgus monkey at 5 uM after 4 hrs by rapid equilibrium dialysis method; assay type: ADME, cell-free, Macaca fascicularis; conditions: read-out: PPB (converted)
[5] = AUC (0 to 24 hrs) in CD rat at 300 mg/kg, po by LC/MS/MS analysis; assay type: ADME, organism-based; set-up: time < 24 hr, dose 300 mg/kg, route oral; conditions: plasma
How it was run: (§1)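 CD rats were given a single oral dose of 300 mg/kg of parent suspension or of prodrug. Plasma was assayed for the parent drug and for uncleaved prodrug.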

Hepatitis C virus [6] = assay: Antiviral activity against Hepatitis C virus genotype 1b infected in human HuH7 cells after 48 hrs by luciferase reporter gene assay; assay type: functional, organism-based, Hepacivirus hominis; conditions: Huh-7, 48 h
[7] = Aqueous solubility in fasted state simulated intestinal fluid at pH 6.5 by LC/UV analysis; assay type: physicochemical
Hepatitis C virus [8] = assay: Antiviral activity against Hepatitis C virus genotype 1a infected in human HuH7 cells after 48 hrs by luciferase reporter gene assay; assay type: functional, organism-based, Hepacivirus hominis; conditions: subtype 1a, Huh-7, 48 h
[9] = Lipophilicity, log D of the compound by chromatographic analysis; assay type: physicochemical
How it was run: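 Lipophilicity was measured chromatographically and reported as ChromLogD; ≥6 replicates.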

[10] = Plasma protein binding in human at 5 uM after 4 hrs by rapid equilibrium dialysis method; assay type: ADME, cell-free; conditions: read-out: PPB (converted)
[11] = Plasma protein binding in beagle dog at 5 uM after 4 hrs by rapid equilibrium dialysis method; assay type: ADME, cell-free, Canis lupus familiaris; conditions: read-out: PPB (converted)
[12] = Displacement of [3H]-3-(1-(3-chloro-6-isopropyl-8-(trifluoromethyl)imidazo[1,2-a]pyridine-2-carbonyl)piperidin-4-yl)oxazolidin-2-one from HCV genotype 1b C-terminal His-tagged NS4B (1 to 261 aa) expressed in baculovirus infected SF9 cells after overnight incubation; set-up: species or system Hepatitis C virus subtype 1b
Hepatitis C virus [13] = assay: Antiviral activity against Hepatitis C virus genotype 1b expressing NS4B V105M mutant infected in human HuH7 cells after 48 hrs by luciferase reporter gene assay; assay type: functional, organism-based, Hepacivirus hominis; conditions: Huh-7, 48 h
Hepatitis C virus [14] = assay: Antiviral activity against wild-type Hepatitis C virus genotype 1a infected in PXB mouse assessed as log reduction in viral mRNA titer at 10 to 30 mg/kg, po bid every 12 hrs for 7 days measured after 12 hrs relative to control; assay type: functional, Hepacivirus hominis, subtype 1a; conditions: dose mg/kg 10-30
How it was run: (§2)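 PXB mice infected with wild-type HCV genotype 1a virus were dosed orally b.i.d. 5−8 weeks after infection with the phosphate prodrug of the lead (10 or 30 mg/kg) for 7 days, n = 4/group. A non-nucleoside NS5B inhibitor at 100 mg/kg b.i.d. served as positive control. Read-out was HCV viral RNA titer (viral load) over the course of treatment.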

[15] = Toxicity in po dosed PXB mouse assessed as compound accumulation administered bid every 12 hrs for 7 days; assay type: organism-based; conditions: in vivo
How it was run: (§3)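 Repeat-dose tolerability study in uninfected PXB mice, run before HCV infection. The test agent was given orally as a phosphate prodrug at 10 and 30 mg/kg b.i.d. for 7 days. Plasma exposure of the parent drug was followed over the course, and liver tissue was taken 12 h after dosing on day 7.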

Hepatitis C virus [16] = assay: Antiviral activity against wild-type Hepatitis C virus genotype 1a infected in PXB mouse assessed as log reduction in viral mRNA titer at 10 to 30 mg/kg, po bid every 12 hrs for 7 days measured on day 4 relative to control; assay type: functional, Hepacivirus hominis, subtype 1a; conditions: dose mg/kg 10-30; how it was run: as §2
Liver = assay: Drug uptake in PXB mouse liver assessed as 4-(3-chloro-6-cyclopropyl-8-(trifluoromethyl)imidazo[1,2-a]pyridine-2-carbonyl)-1-((trans)-4-hydroxycyclohexyl)piperazin-2-one level at 10 to 30 mg/kg, po bid every 12 hrs for 7 days measured 12 hrs post last dose; assay type: ADME, organism-based; set-up: dose 10-30 mg/kg, route oral; conditions: in vivo
How it was run: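 Uninfected PXB mice were given the prodrug orally at 10 or 30 mg/kg b.i.d. for 7 days. Liver tissue was taken 12 h after the day-7 dose and the level of parent drug in liver was measured relative to plasma.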

Rattus norvegicus [17] = assay: Prodrug conversion in CD rat assessed as 4-(3-chloro-6-cyclopropyl-8-(trifluoromethyl)imidazo[1,2-a]pyridine-2-carbonyl)-1-((trans)-4-hydroxycyclohexyl)piperazin-2-one level at 300 mg/kg, po; assay type: ADME, organism-based; set-up: dose 300 mg/kg, route oral; conditions: in vivo; how it was run: as §1
Hepatitis C virus [18] = assay: Antiviral activity against wild-type Hepatitis C virus genotype 1a infected in po dosed PXB mouse assessed as log reduction in viral mRNA titer administered bid every 12 hrs for 7 days measured on day 7 relative to control; assay type: functional, organism-based; conditions: Hepacivirus hominis; subtype 1a
How it was run: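 PXB mice were infected with HCV genotype 1a wild-type virus and treated 5−8 weeks later (n = 4/group). Oral dosing b.i.d. for 7 days: prodrug at 10 or 30 mg/kg, or positive control at 100 mg/kg. Serum HCV RNA titers (viral load) were followed over the course of dosing.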

Mus musculus [19] = assay: AUC (0 to 12 hrs) in PXB mouse assessed as 4-(3-chloro-6-cyclopropyl-8-(trifluoromethyl)imidazo[1,2-a]pyridine-2-carbonyl)-1-((trans)-4-hydroxycyclohexyl)piperazin-2-one level at 30 mg/kg, po; assay type: ADME, organism-based, Plasma; set-up: time < 12 hr, dose 30 mg/kg, route oral; conditions: in vivo
How it was run: (§4)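 Single oral dose of the phosphate prodrug at 10 or 30 mg/kg to uninfected PXB mice (n = 3/group). Plasma levels of the parent drug were followed over 12 h, and AUC0−12h was calculated for the parent.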

Mus musculus [20] = assay: AUC (0 to 12 hrs) in PXB mouse assessed as 4-(3-chloro-6-cyclopropyl-8-(trifluoromethyl)imidazo[1,2-a]pyridine-2-carbonyl)-1-((trans)-4-hydroxycyclohexyl)piperazin-2-one level at 10 mg/kg, po; assay type: ADME, organism-based, Plasma; set-up: time < 12 hr, dose 10 mg/kg, route oral; conditions: in vivo; how it was run: as §4
[21] = Toxicity in po dosed PXB mouse assessed as induction of metabolism administered bid every 12 hrs for 7 days; assay type: organism-based; conditions: in vivo; how it was run: as §3

Question: Which fraction unbound at 4 h, 5 µM [1] does the source give for O=C(c1nc2c(C(F)(F)F)cc(C3CC3)cn2c1Cl)N1CCN([C@H]2CC[C@H](O)CC2)C(=O)C1 here?
Answer: 0.2

Question: What about the Activity (Huh-7) of the same molecule?
Answer: Non-toxic

Question: And the Activity (Rattus norvegicus [2])?
Answer: Toxic

Question: What about the EC90 (Hepatitis C virus [3]) of the same molecule?
Answer: 29 nM

Question: And the fraction unbound at 4 h, 5 µM [4]?
Answer: 0.23

Question: And the AUC(0-t) at 24 h [5]?
Answer: 11300 ng·h/mL

Question: And the EC50 (Hepatitis C virus [6])?
Answer: 7 nM

Question: What about the solubility [7] of the same molecule?
Answer: 11 µg/mL (≈ 22.7 µM)

Question: And the EC50 (Hepatitis C virus [8])?
Answer: 1 nM

Question: What about the chromatographic logD [9] of the same molecule?
Answer: 3.5

Question: What about the fraction unbound at 4 h, 5 µM [10] of the same molecule?
Answer: 0.17

Question: And the fraction unbound at 4 h, 5 µM [11]?
Answer: 0.34

Question: What about the IC50 [12] of the same molecule?
Answer: 53 nM

Question: And the EC50 (Hepatitis C virus [13])?
Answer: 730 nM

Question: With O=C(c1nc2c(C(F)(F)F)cc(C3CC3)cn2c1Cl)N1CCN([C@H]2CC[C@H](OP(=O)(O)O)CC2)C(=O)C1 as the molecule, how does the FC (Hepatitis C virus [14]) read?
Answer: 1

Question: What about the MTD at 7 days [15] of the same molecule?
Answer: 10 mg/kg

Question: And the FC (Hepatitis C virus [16])?
Answer: 4

Question: And the Drug uptake (Liver)?
Answer: Active

Question: And the solubility [7]?
Answer: > 1000 µg/mL

Question: What about the Stability (Rattus norvegicus [17]) of the same molecule?
Answer: Unstable

Question: What about the Activity (Hepatitis C virus [18]) of the same molecule?
Answer: Dose-dependent effect

Question: And the AUC (Mus musculus [19])?
Answer: 66000 ng·h/mL

Question: And the AUC (Mus musculus [20])?
Answer: 15000 ng·h/mL

Question: What about the MTD at 7 days [21] of the same molecule?
Answer: 30 mg/kg
